Source: ChEMBL document CHEMBL4265871, “Novel alkylated azoles as potent antifungals” (Eur J Med Chem, 2017)
≈ marks a conversion by molar mass, not a printed value.

Tests used:
[1] = Selectivity index, ratio of EC50 for toxicity in human A549 cells to MIC50 for antifungal activity against ITC and FLC-susceptible Candida albicans ATCC MYA-2876; type: cell-based; details: read-out: Selectivity Index
Method in brief: (§1)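 Selectivity index is the EC50 against the mammalian line (A549 or BEAS-2B) divided by the MIC against the given fungal strain.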

[2] = Hemolytic activity in mouse erythrocytes assessed as hemolysis level at 125 ug/ml incubated for 1 hr at 37 degC; type: ADME, cell-based, Erythrocyte; details: read-out: Activity
Method in brief: (§2)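 Mouse erythrocytes incubated 1 h at 37 °C with test agents over 1.95 to 125 µg/mL. Percent lysis is read for each concentration.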

Aspergillus flavus = experiment: Antifungal activity against Aspergillus flavus ATCC MYA-3631 incubated for 48 hrs by CLSI M38-A2 protocol based method; type: functional; details: ATCC MYA-3631, 48 h, read-out: MIC100
[3] = Selectivity index, ratio of EC50 for toxicity in human A549 cells to MIC50 for antifungal activity against ITC and FLC-susceptible Candida albicans ATCC MYA-2310; type: cell-based; details: read-out: Selectivity Index; method in brief: as §1
Candida albicans [4] = experiment: Antifungal activity against ITC and FLC-susceptible Candida albicans ATCC MYA-2310 incubated for 48 hrs by modified CLSI M27-A3 protocol based method; type: functional; details: ATCC MYA-2310, 48 h
[5] = Selectivity index, ratio of EC50 for toxicity in human A549 cells to MIC50 for antifungal activity against ITC and FLC-resistant Candida albicans ATCC 1237; type: cell-based; details: read-out: Selectivity Index; method in brief: as §1
[6] = Selectivity index, ratio of […] for toxicity in human BEAS2B cells to MIC50 for antifungal activity against Aspergillus nidulans ATCC 38163; type: cell-based; details: BEAS-2B cells, read-out: Selectivity Index
Candida albicans [7] = experiment: Antifungal activity against Candida albicans ATCC 64124 incubated for 48 hrs by modified CLSI M27-A3 protocol based method; type: functional; details: ATCC 64124, 48 h
Pichia kudriavzevii = experiment: Antifungal activity against Candida krusei ATCC 6258 incubated for 48 hrs by modified CLSI M27-A3 protocol based method; type: functional; details: ATCC 6258, 48 h, read-out: MIC100
Method in brief: (§3)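 For C. albicans ATCC 10231, C. krusei ATCC 6258 and C. parapsilosis ATCC 22019, MIC-0 was read, meaning complete growth inhibition. For azole controls, MIC-2 (50% growth inhibition) was reported instead. Caspofungin and voriconazole were tested here; other controls came from earlier work.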

[8] = Hemolytic activity in mouse erythrocytes assessed as hemolysis level at 15.6 ug/ml incubated for 1 hr at 37 degC; type: ADME, cell-based, Erythrocyte; details: read-out: Activity; method in brief: as §2
Candida albicans [9] = experiment: Antifungal activity against Candida albicans ATCC 10231 incubated for 48 hrs by modified CLSI M27-A3 protocol based method; type: functional; details: ATCC 10231, 48 h, read-out: MIC100; method in brief: as §3
[10] = Selectivity index, ratio of EC50 for toxicity in human A549 cells to MIC for antifungal activity against Candida parapsilosis ATCC 22019
[11] = Selectivity index, ratio of EC50 for toxicity in human A549 cells to MIC50 for antifungal activity against Candida glabrata ATCC 2001; type: cell-based; details: read-out: Selectivity Index; method in brief: as §1
[12] = Selectivity index, ratio of EC50 for toxicity in human A549 cells to MIC50 for antifungal activity against ITC and FLC-resistant Candida albicans ATCC MYA-1003; type: cell-based; details: read-out: Selectivity Index; method in brief: as §1
Candida albicans [13] = experiment: Antifungal activity against ITC and FLC-resistant Candida albicans ATCC MYA-1003 incubated for 48 hrs by modified CLSI M27-A3 protocol based method; type: functional; details: ATCC MYA-1003, 48 h
Method in brief: (§4)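 Because these Candida strains show trailing growth, MIC-2 was read, meaning 50% growth inhibition. Caspofungin and voriconazole were tested here; other controls came from earlier work.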

Aspergillus terreus = experiment: Antifungal activity against Aspergillus terreus ATCC MYA-3633 incubated for 48 hrs by CLSI M38-A2 protocol based method; type: functional; details: ATCC MYA-3633, 48 h, read-out: MIC100
Aspergillus nidulans = experiment: Antifungal activity against Aspergillus nidulans ATCC 38163 incubated for 48 hrs by CLSI M38-A2 protocol based method; type: functional; details: ATCC 38163, 48 h, read-out: MIC100
[14] = Selectivity index, ratio of EC50 for toxicity in human BEAS2B cells to MIC50 for antifungal activity against ITC and FLC-resistant Candida albicans ATCC MYA-1003; type: cell-based; details: BEAS-2B cells, read-out: Selectivity Index; method in brief: as §1
[15] = Hemolytic activity in mouse erythrocytes assessed as hemolysis level at 3.9 ug/ml incubated for 1 hr at 37 degC; type: ADME, cell-based, Erythrocyte; details: read-out: Activity; method in brief: as §2
[16] = Selectivity index, ratio of EC50 for toxicity in human BEAS2B cells to MIC100 for antifungal activity against Candida albicans ATCC 10231; type: cell-based; details: BEAS-2B cells, read-out: Selectivity Index; method in brief: as §1
[17] = Hemolytic activity in mouse erythrocytes assessed as hemolysis level at 31.3 ug/ml incubated for 1 hr at 37 degC; type: ADME, cell-based, Erythrocyte; details: read-out: Activity; method in brief: as §2
[18] = Selectivity index, ratio of […] for toxicity in human A549 cells to MIC50 for antifungal activity against Aspergillus nidulans ATCC 38163; type: cell-based; details: read-out: Selectivity Index
[19] = Selectivity index, ratio of […] for toxicity in human A549 cells to MIC50 for antifungal activity against Aspergillus terreus ATCC MYA-3633; type: cell-based; details: read-out: Selectivity Index
[20] = Selectivity index, ratio of EC50 for toxicity in human BEAS2B cells to MIC50 for antifungal activity against ITC and FLC-resistant Candida albicans ATCC 1237; type: cell-based; details: BEAS-2B cells, read-out: Selectivity Index; method in brief: as §1
Candida albicans [21] = experiment: Antifungal activity against ITC and FLC-resistant Candida albicans ATCC 1237 incubated for 48 hrs by modified CLSI M27-A3 protocol based method; type: functional; details: ATCC 1237, 48 h; method in brief: as §4
Nakaseomyces glabratus = experiment: Antifungal activity against Candida glabrata ATCC 2001 incubated for 48 hrs by modified CLSI M27-A3 protocol based method; type: functional; details: ATCC 2001, 48 h
Candida parapsilosis = experiment: Antifungal activity against Candida parapsilosis ATCC 22019 incubated for 48 hrs by modified CLSI M27-A3 protocol based method; type: functional; details: Lodderomyces parapsilosis, ATCC 22019, 48 h; read-out: MIC100; method in brief: as §3
Candida albicans [22] = experiment: Antifungal activity against ITC and FLC-susceptible Candida albicans ATCC MYA-2876 incubated for 48 hrs by modified CLSI M27-A3 protocol based method; type: functional; details: ATCC MYA-2876, 48 h; method in brief: as §4
[23] = Selectivity index, ratio of EC50 for toxicity in human BEAS2B cells to MIC50 for antifungal activity against Candida krusei ATCC 6258; details: BEAS-2B cells
[24] = Hemolytic activity in mouse erythrocytes assessed as hemolysis level at 7.8 ug/ml incubated for 1 hr at 37 degC; type: ADME, cell-based, Erythrocyte; details: read-out: Activity; method in brief: as §2
[25] = Selectivity index, ratio of EC50 for toxicity in human BEAS2B cells to MIC50 for antifungal activity against Candida glabrata ATCC 2001; type: cell-based; details: BEAS-2B cells, read-out: Selectivity Index; method in brief: as §1
[26] = Selectivity index, ratio of EC50 for toxicity in human BEAS2B cells to MIC50 for antifungal activity against ITC and FLC-susceptible Candida albicans ATCC MYA-2876; type: cell-based; details: BEAS-2B cells, read-out: Selectivity Index
Method in brief: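 Ratio of the compound's EC50 against BEAS-2B cells to its MIC against the named C. albicans strain. […] For C. albicans strains other than ATCC 10231, trailing growth meant MIC-2 was taken, meaning 50% growth inhibition.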

CCCCCCCCC(O)(Cn1cncn1)c1ccc(F)cc1F (stereo unspecified)
selectivity ratio [1]: 6 | hemolysis at 1 h, 125 ug/ml [2]: 97.1% | MIC (Aspergillus flavus): 92.8 µM (≈ 31.3 µg/mL) | selectivity ratio [3]: 6 | MIC50 (Candida albicans [4]): 5.8 µM (≈ 1.96 µg/mL) | selectivity ratio [5]: 6 | selectivity ratio [6]: 27 | MIC50 (Candida albicans [7]): 11.6 µM (≈ 3.91 µg/mL) | MIC (Pichia kudriavzevii): 0.71 µM (≈ 0.24 µg/mL) | hemolysis at 1 h, 15.6 ug/ml [8]: 66.7% | MIC (Candida albicans [9]): 5.8 µM (≈ 1.96 µg/mL) | selectivity ratio [10]: 200 | selectivity ratio [11]: 6 | selectivity ratio [12]: 6 | MIC50 (Candida albicans [13]): 5.8 µM (≈ 1.96 µg/mL) | MIC (Aspergillus terreus): 23.1 µM (≈ 7.79 µg/mL) | MIC (Aspergillus nidulans): 1.4 µM (≈ 0.472 µg/mL) | selectivity ratio [14]: 7 | hemolysis at 1 h, 3.9 ug/ml [15]: 0% | selectivity ratio [16]: 7 | hemolysis at 1 h, 31.3 ug/ml [17]: 68.4% | selectivity ratio [18]: 25 | selectivity ratio [19]: 2 | selectivity ratio [20]: 7 | MIC50 (Candida albicans [21]): 5.8 µM (≈ 1.96 µg/mL) | MIC50 (Nakaseomyces glabratus): 5.8 µM (≈ 1.96 µg/mL) | MIC (Candida parapsilosis): ≤ 0.18 µM | MIC50 (Candida albicans [22]): 5.8 µM (≈ 1.96 µg/mL) | selectivity ratio [23]: 54 | hemolysis at 1 h, 7.8 ug/ml [24]: 46.8% | selectivity ratio [25]: 7 | selectivity ratio [26]: 7

CCCCCC(O)(Cn1cncn1)c1ccc(Cl)cc1Cl (stereo unspecified)
selectivity ratio [1]: 34 | hemolysis at 1 h, 125 ug/ml [2]: 100% | MIC (Aspergillus flavus): 11.9 µM (≈ 3.91 µg/mL) | selectivity ratio [3]: 17 | MIC50 (Candida albicans [4]): 5.9 µM (≈ 1.94 µg/mL) | selectivity ratio [5]: 17 | selectivity ratio [6]: 65 | MIC50 (Candida albicans [7]): 5.9 µM (≈ 1.94 µg/mL) | MIC (Pichia kudriavzevii): 1.5 µM (≈ 0.492 µg/mL) | hemolysis at 1 h, 15.6 ug/ml [8]: 0% | MIC (Candida albicans [9]): 0.73 µM (≈ 0.24 µg/mL) | selectivity ratio [10]: 1100 | selectivity ratio [11]: 17 | selectivity ratio [12]: 34 | MIC50 (Candida albicans [13]): 3 µM (≈ 0.985 µg/mL) | MIC (Aspergillus terreus): 11.9 µM (≈ 3.91 µg/mL) | MIC (Aspergillus nidulans): 1.5 µM (≈ 0.492 µg/mL) | selectivity ratio [14]: 32 | hemolysis at 1 h, 3.9 ug/ml [15]: 0% | selectivity ratio [16]: 130 | hemolysis at 1 h, 31.3 ug/ml [17]: 90.5% | selectivity ratio [18]: 69 | selectivity ratio [19]: 8 | selectivity ratio [20]: 16 | MIC50 (Candida albicans [21]): 5.9 µM (≈ 1.94 µg/mL) | MIC50 (Nakaseomyces glabratus): 5.9 µM (≈ 1.94 µg/mL) | MIC (Candida parapsilosis): < 0.09 µM | MIC50 (Candida albicans [22]): 3 µM (≈ 0.985 µg/mL) | selectivity ratio [23]: 65 | hemolysis at 1 h, 7.8 ug/ml [24]: 0% | selectivity ratio [25]: 16 | selectivity ratio [26]: 32

CCCCCCC(O)(Cn1cncn1)c1ccccc1Cl (stereo unspecified)
selectivity ratio [1]: 32 | hemolysis at 1 h, 125 ug/ml [2]: 92% | MIC (Aspergillus flavus): 6.3 to 12.7 µM (≈ 1.94 to 3.91 µg/mL) | selectivity ratio [3]: 16 | MIC50 (Candida albicans [4]): 6.3 µM (≈ 1.94 µg/mL) | selectivity ratio [5]: 32 | selectivity ratio [6]: 522 | MIC50 (Candida albicans [7]): > 102 µM | MIC (Pichia kudriavzevii): 0.39 µM (≈ 0.12 µg/mL) | hemolysis at 1 h, 15.6 ug/ml [8]: 0% | MIC (Candida albicans [9]): 25.3 µM (≈ 7.79 µg/mL) | selectivity ratio [10]: 261 | selectivity ratio [11]: 32 | selectivity ratio [12]: 4 | MIC50 (Candida albicans [13]): 25.3 µM (≈ 7.79 µg/mL) | MIC (Aspergillus terreus): 1.6 µM (≈ 0.493 µg/mL) | MIC (Aspergillus nidulans): 0.19 µM (≈ 0.0585 µg/mL) | selectivity ratio [14]: 4 | hemolysis at 1 h, 3.9 ug/ml [15]: 0% | selectivity ratio [16]: 4 | hemolysis at 1 h, 31.3 ug/ml [17]: 0% | selectivity ratio [18]: 522 | selectivity ratio [19]: 65 | selectivity ratio [20]: 32 | MIC50 (Candida albicans [21]): 3.2 µM (≈ 0.985 µg/mL) | MIC50 (Nakaseomyces glabratus): 3.2 µM (≈ 0.985 µg/mL) | MIC (Candida parapsilosis): 0.39 µM (≈ 0.12 µg/mL) | MIC50 (Candida albicans [22]): 3.2 µM (≈ 0.985 µg/mL) | selectivity ratio [23]: 261 | hemolysis at 1 h, 7.8 ug/ml [24]: 0% | selectivity ratio [25]: 32 | selectivity ratio [26]: 32
